Laboratory results taken from PubChem BioAssay.
Activity calls are given as the source filed them.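 How the source made its calls, unless noted: active means visually confirmed hit in the image check and inhibition above 20%; inconclusive means visually confirmed hit but inhibition not above 20%; inactive means no visual hit in the image check.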

Assays:
[1] = inhibitors of TNFa-induced NFkB p65 translocation, primary screen, imaging, HUVEC, MLSMR starter and 10KST1 sets (AID 438;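 active means inhibition above 20% together with a positive visual image hit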;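 further: compound added about 3h40 before a 20 min TNFalpha stimulation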;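 on inhibition: signal is the nuclear over cytoplasmic p65 intensity ratio per well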); details: HUVEC TNFa-induced p65 nuclear translocation; cell count: measured here: nuclei count (cytotoxicity indicator), at 2.08 µM; inhibition: at 2 µM, stronger effect = higher value, 0% TNFa-plus-vehicle, 100% no-TNFa wells
[2] = reduction of polyQ htt aggregates in cells – imaging, exon1htt(103Q)mCFP cells, high-content imaging, primary screen (AID 483;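 active means visual image review flags a hit and inhibition of aggregation exceeds 20%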;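 further: compound exposure lasted 3 days before fixation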;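 on nuclei count: percent of the per-plate median nuclei count of sample wells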); details: exon1htt(103Q)mCFP cell line, aggregate imaging, at 2 µM; inhibition of aggregation: stronger effect = higher value; nuclei count: measured here: cell count, toxicity
[3] = endothelial E-selectin expression blockers – imaging, HUVEC, immunofluorescence, MLSMR starter and 10KST1 sets, primary screen (AID 487); details: HUVEC TNFalpha-induced E-selectin immunofluorescence imaging, at 2 µM; inhibition: stronger effect = higher value; nuclei count: measured here: cell number, toxicity;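 on inhibition: signal is fraction of cell area covered by stained E-selectin grains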;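 on nuclei count: 100% = median nuclei count of all wells on the same plate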
[4] = target: Voltage-gated potassium channel subunit beta-2 (Rattus norvegicus) (UniProt P62483); assay: inhibitors of rat Kvbeta2 reductase activity – biochemical, NADPH fluorescence, primary screen (AID 622;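 active means fluorescence slope higher than the sample average by over 3 SD, cut at about -0.22 in these data, passing the limit was not always enough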;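 further: slope of raw intensity against log time taken from 70 to 1610 s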); details: recombinant KvBeta, 4-cyanobenzaldehyde reduction, at 10 µM, stronger effect = higher value
[5] = target: Voltage-gated potassium channel subunit beta-2 (Rattus norvegicus) (UniProt P62483); assay: enhancers of rat Kvbeta2 NADPH turnover – biochemical, NADPH fluorescence, primary screen (AID 623;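 active means NADPH fluorescence slope more negative than the mean of all samples by about 3 SD, 99.7% confidence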;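 further: fluorescence intensity change per second fitted from 20 to 320 s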); details: Recombinant KvBeta, NADPH fluorescence decrease slope, 10 min; at 10 µM; stronger effect = lower value
[6] = target: Muscarinic acetylcholine receptor M4 (Homo sapiens) (UniProt P08173); assay: M4-linked GIRK flux change, two-sided – cell-based, HEK293 M4/GIRK, thallium flux, BTC-AM, M4 allosteric agonist project, primary screen (AID 625;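 active means fluorescence slope after compound addition differing from the mean of all tested samples at 99.7% confidence, mostly higher but some lower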;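 further: thallium influx through GIRK channels coupled to M4 in HEK293 cells with BTC-AM dye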); details: at 10 µM, actives lie on both sides
Outline: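 Assay system: HEK293 cells with M4 receptor and GIRK channels / Controls: carbachol and DMSO controls / Schedule: 1 h dye loading, 2 min kinetic read / Technique: kinetic fluorescence with BTC-AM dye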

[7] = blockers of RIG-like receptor reporter activation – cell-based, Sendai virus stimulus, luciferase, 10K MLSCN set, TLR/RLR signaling modifier project, primary screen (AID 602276;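 active means inhibition at or above 50% at 10 µM; inactive means inhibition below 50%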;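 further: firefly luciferase from ISG56 promoter only with Renilla not read in this screen; 0% = Sendai virus plus DMSO and 100% = medium plus DMSO without virus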); details: HEK293 RL24 IRF3 luciferase reporter, at 10 µM, stronger effect = higher value
[8] = TLR3 IRF3 reporter activation blockers – cell-based, poly I:C stimulus, luciferase, 10K MLSCN set, primary screen (AID 602277;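 active means inhibition of the reporter signal at or above 50%; inactive means inhibition below 50%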); details: HEK293-TLR3 RL24 IRF3 luciferase reporter, at 10 µM, stronger effect = higher value

Chain of Muscarinic acetylcholine receptor M4 (Homo sapiens) (P08173 whole entry, looked up): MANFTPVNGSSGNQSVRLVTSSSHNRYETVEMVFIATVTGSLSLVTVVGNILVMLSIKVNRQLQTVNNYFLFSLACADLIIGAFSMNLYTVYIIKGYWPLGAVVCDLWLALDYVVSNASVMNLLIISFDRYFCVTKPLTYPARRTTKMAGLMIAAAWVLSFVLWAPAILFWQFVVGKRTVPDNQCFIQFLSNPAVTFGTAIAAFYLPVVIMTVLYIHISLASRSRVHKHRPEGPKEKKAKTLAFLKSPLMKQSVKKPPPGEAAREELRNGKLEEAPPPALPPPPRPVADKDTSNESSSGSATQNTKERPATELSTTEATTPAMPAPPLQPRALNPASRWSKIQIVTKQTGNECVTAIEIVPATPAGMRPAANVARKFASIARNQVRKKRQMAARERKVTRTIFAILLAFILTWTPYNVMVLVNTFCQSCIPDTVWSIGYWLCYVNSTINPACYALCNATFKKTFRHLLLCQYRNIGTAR
Chain of Voltage-gated potassium channel subunit beta-2 (Rattus norvegicus) (P62483 whole entry, looked up): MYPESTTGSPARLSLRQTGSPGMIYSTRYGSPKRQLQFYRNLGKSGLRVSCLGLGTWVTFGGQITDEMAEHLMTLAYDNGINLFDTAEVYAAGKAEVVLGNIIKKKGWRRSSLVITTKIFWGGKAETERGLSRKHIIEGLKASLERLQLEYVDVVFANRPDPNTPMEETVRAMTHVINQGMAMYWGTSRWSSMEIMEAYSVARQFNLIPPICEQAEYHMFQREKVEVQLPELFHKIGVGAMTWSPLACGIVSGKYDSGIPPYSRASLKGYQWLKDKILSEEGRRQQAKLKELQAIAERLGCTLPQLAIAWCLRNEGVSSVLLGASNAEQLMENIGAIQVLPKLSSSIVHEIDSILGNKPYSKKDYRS

SMILES | cell count [1] | inhibition [1] | inhibition of aggregation [2] | nuclei count [2] [%] | inhibition [3] | nuclei count [3] [%] | fluorescence slope [4] | NADPH fluorescence slope [5] | fluorescence slope [6] | inhibition [7] | inhibition [8]
CN(CCC#N)C(=O)COC(=O)c1ccc(Cl)c(S(N)(=O)=O)c1 | 426 | -2.2% (inactive) | 17.6% (inactive) | 58.5 | -96.3% (inactive) | 102 | -0.539 (inactive) | -5.1e-05 (inactive) | 0.00521 (inactive) | 16.3% (inactive) | 25.4% (inactive)
COc1ccccc1N1CCN(CCCNC(=O)Nc2ccccc2)CC1 | 377 | 8.7% (inactive) | 8.2% (inactive) | 96.1 | -129% (inactive) | 106 | -0.449 (inactive) | 1.8e-05 (inactive) | 0.00541 (inactive) | 15.3% (inactive) | 23.9% (inactive)
O=c1c(-c2ccc(F)cc2)coc2c3c(ccc12)OCCO3 | 337 | 0.7% (inactive) | 14.4% (inactive) | 131 | -65.5% (inactive) | 124 | -0.501 (inactive) | -0.000205 (inactive) | 0.00582 (inactive) | -29.6% (inactive) | -86.4% (inactive)
Cc1ccc(C)c(C(=O)NC2CC(C)(C)NC(C)(C)C2)c1 | 690 | 0.8% (inactive) | 14% (inactive) | 94 | -8.2% (inactive) | 96 | -0.578 (inactive) | -5.3e-05 (inactive) | 0.00855 (inactive) | -2.48% (inactive) | 9.21% (inactive)
Cc1cccn2cc(-c3ccccc3)nc12 | 394 | 1.7% (inactive) | -5.2% (inactive) | 103 | -36.2% (inactive) | 89.3 | -0.557 (inactive) | -1.4e-05 (inactive) | 0.00519 (inactive) | 2.94% (inactive) | -39.3% (inactive)
CC(=O)c1cc(-c2ccccc2)n(CC(=O)N2CCC(N3CCCCC3)CC2)c1C | 263 | 7.9% (inactive) | -0.7% (inactive) | 96.8 | -37.4% (inactive) | 115 | -0.545 (inactive) | -3.5e-05 (inactive) | 0.00662 (inactive) | 14.8% (inactive) | 30.7% (inactive)
Nc1nc(-c2ccccc2Br)cs1 | 392 | 4.7% (inactive) | -8.3% (inactive) | 110 | -133% (inactive) | 119 | -0.574 (inactive) | -1.6e-05 (inactive) | 0.00573 (inactive) | -14.5% (inactive) | -27% (inactive)
COc1ccc(C(CNC(=O)CN2C(=O)NC3(CC(C)CC(C)(C)C3)C2=O)N2CCOCC2)cc1 (stereo not drawn) | 427 | 8.4% (inactive) | 13.7% (inactive) | 97.7 | -57% (inactive) | 115 | -0.413 (inactive) | 3.8e-05 (inactive) | 0.00559 (inactive) | -2.17% (inactive) | -5.07% (inactive)
